Hits are enriched below; roughly 1.9% of the tested compounds scored in any of these assays.
Glyco luc inh – increase of ERlucT glycosylation luciferase signal, primary screen, N-linked glycosylation inhibitor project, D54 ERlucT cells, luminescence, set 2 | D54 ERlucT glycosylation luciferase reporter, 24 h; percent of 100 nM tunicamycin response | 360,000 tested, 0.23% active | AID 588692, 2011 | reporter increase, % at 12.5 µM;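 active = mean luciferase reporter signal, scaled so untreated is 0 and the glycosylation-blocking control 100, at or above a set limit in every replicate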;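 also: luciferase carries N-glycosylation sites so blocking glycosylation raises the light; 0% = median of neutral control wells and 100% = median of 100 nM tunicamycin wells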
Vif inh – HIV Vif self-association inhibitors, primary screen, imaging, HEK293T, single point; HEK293T cells, Vif self-association by quenched fluorescence, 24 h; inhibition, % at 7.49 µM; 340,000 tested, 0.35% active; AID 602346, 2012; in the data active = inhibition above about 50%, passing the limit was not always enough
MsrA inhibitor – bovine MsrA enzyme inhibitors, primary screen, biochemical, absorbance, HTS. Methionine sulfoxide reductase A (Bos taurus). purified bovine MsrA, absorbance read-out. inhibition, % at 15.5 µM. 360,000 tested, 0.75% active; in the data active = inhibition above about 4.5%;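 also: 0% = vehicle wells with enzyme and 100% = reference inhibitor wells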
UCH37 inh – inhibitors of human UCH37 deubiquitinase, primary screen, biochemical, Ub-AMC cleavage, fluorescence; Ubiquitin carboxyl-terminal hydrolase isozyme L5 (Homo sapiens), Q9Y5K5; purified proteasome/UCH37; inhibition, % (no concentration beside the values); 330,000 tested, 0.33% active; AID 588478, 2011;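 active = mean inhibition over replicate wells above about 20%, limit read from the data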;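 also: 0% = compound-free wells with enzyme and 100% = wells lacking proteasome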
Target sequence (Q9Y5K5 whole entry, looked up): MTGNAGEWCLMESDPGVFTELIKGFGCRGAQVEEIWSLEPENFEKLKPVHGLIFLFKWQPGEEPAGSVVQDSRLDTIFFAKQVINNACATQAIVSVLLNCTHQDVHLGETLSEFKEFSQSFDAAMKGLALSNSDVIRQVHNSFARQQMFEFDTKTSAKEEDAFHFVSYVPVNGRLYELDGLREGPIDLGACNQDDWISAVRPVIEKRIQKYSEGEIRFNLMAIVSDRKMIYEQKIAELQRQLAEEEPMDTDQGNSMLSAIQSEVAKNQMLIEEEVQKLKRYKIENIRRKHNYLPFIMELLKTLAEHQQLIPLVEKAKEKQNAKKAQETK
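Material: human UCH37 enzyme supplied as purified proteasome complex / Amount: 0.15 nM proteasome as dispensed / Buffer or medium: pH 7.4 Tris-HCl (50 mM) with ovalbumin, ATP-MgCl2, DTT / Times: preincubation 30 min, reaction 25 min, room temperature / Technique: AMC fluorescence from Ub-AMC cleavage, excitation 355 nm, emission 460 nm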
aDG glyco up – activators of alpha-DG glycosylation, primary screen, uHTS, Pro5-aDG cells, AlphaScreen; alpha-DG glycosylation AlphaScreen (IIH6); 0% Pro5, 100% B10-LARGE cell signal; activation, % at 10 µM; 360,000 tested, 0.22% active;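 active = activation of at least 8% versus controls, or a plate z-score of at least 8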;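 also: Pro5 are CHO cells carrying HIG-tagged alpha-DG that lacks glycosylation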
bovine MsrA act – bovine MsrA enzyme activators, primary screen, biochemical, absorbance, HTS; 360,000 tested, 0.3% active; activation, % at 10.6 µM; AID 602163, 2012; Methionine sulfoxide reductase A (Bos taurus); purified bovine MsrA, absorbance read-out; in the data active = activation above about 7.5%;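 also: 0% = vehicle and 100% = reference activator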
aDG conf – alpha-DG glycosylation enhancers, retest, confirmation, single concentration, Pro5-aDG cells; shares compounds with aDG glyco up; IIH6 AlphaLISA; scaled to LARGE-overexpressing B10 cells as 100%; activation, % at 10 µM (by protocol); 600 tested, 17% active; AID 651671, 2012;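 active = activation of at least 7% in one or more replicates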;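 also: cells exposed to compound for two days before detection; 0% = DMSO-treated Pro5 cells and 100% = DMSO-treated B10-LARGE cells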
* marks the source's active call; other numbers are inactive results; i = inactive; ? = inconclusive; nt = no result given.

SMILES	Glyco luc inh	Vif inh	MsrA inhibitor	UCH37 inh	aDG glyco up	bovine MsrA act	aDG conf
N#Cc1cc2ccc(N3CCOCC3)cc2cc1C#N	17.3	-2.3	0.0	-41.8	6.8*	-3.7	2.2
COC(=O)c1scc(C)c1NN=C(C)c1cc(F)c(Cl)cc1F	nt	nt	nt	-29.4	nt	nt	nt
C/C(C=NNC(=O)c1ccc2nc(C)[nH]c2c1)=C\c1ccccc1	nt	nt	nt	6.5	nt	nt	nt
Cn1c(=O)[nH]c(=O)c2c1nc(Br)n2CC=NNC(=O)c1ccccc1	nt	nt	nt	4.0	nt	nt	nt
Nc1nnc(-c2ccc([N+](=O)[O-])o2)s1	7.3	-15.7	3.5	11.1	7.9*	5.1	4.0*
CCc1cc(C(=O)c2ccc(C)cc2)c(NC(=O)CCl)s1	0.3	-0.9	0.7	6.4	10.1*	-4.4	-0.7
CC(C)C(=O)Nc1ncc(C(F)(F)F)cc1Cl	2.3	11.6	2.7	0.9	-0.1	3.5	nt
CN(C)c1ccc(C(=O)OCC(=O)Nc2ccc(S(N)(=O)=O)cc2)cc1	1.1	6.3	2.3	-2.7	6.0*	3.3	-0.8
CCOc1ccc(NC(=S)NC23CC4CC(CC(C4)C2)C3)cc1	-2.6	5.8	-0.2	nt	0.8	2.2	nt
CCOC(=O)c1cnn2c(C(F)(F)F)cc(-c3ccccc3)nc12	-0.6	-4.5	1.1	-99.0	-0.2	-3.3	nt
O=C(CC1SC(=Nc2ccccc2)N(CCc2ccccn2)C1=O)Nc1ccc(F)cc1 (configuration not stated)	-4.8	-18.0	0.4	5.4	11.0*	-12.8	-0.5
COC(=O)c1c(NC(=O)CSc2nnc(-c3ccco3)n2C)sc(C)c1C	7.4	-18.2	-0.2	4.6	6.1*	-0.4	-0.1
COc1ccccc1/C=C/C=NNC(=O)CCC1C(=O)NN=C1C (configuration not stated)	nt	nt	nt	1.6	nt	nt	nt
CCC1CCCCN1C(=O)CN1C(=O)c2ccccc2S1(=O)=O (configuration not stated)	-1.6	-3.4	0.3	1.7	3.3*	-9.7	0.3
CN1\C(=C/C=C/C=C/C=[N+](C)C)C(C)(C)c2ccccc21	-2.8	0.3	-1.7	8.3	0.9	-4.1	nt
Cc1ccc(O)c(NC(=O)/C=C/C(=O)O)c1	0.5	-10.2	1.5	0.0	-0.1	-4.2	nt
O=C(CNc1cccc([N+](=O)[O-])c1)N/N=C/c1ccc([N+](=O)[O-])o1	-9.5	8.8	2.9	nt	18.9*	-1.0	4.7*
NC(c1csc(Nc2cc(Oc3ccccc3)ncn2)n1)C1CCCCC1 (configuration not stated)	-6.4	9.4	-1.1	nt	9.7*	-1.3	10.7*
COc1cc(O)c2c(c1)OC(c1ccc(O)cc1)CC2=O (configuration not stated)	-6.2	-7.8	0.5	3.4	12.7*	-8.0	2.0
Nc1nc(-c2cccnc2)nn1S(=O)(=O)c1ccccc1	0.6	-1.5	-0.8	2.4	7.2*	-7.1	0.1
Cc1nn(C)cc1C1C2=C(CC(C)(C)CC2=O)N(c2ccccc2)C2=C1C(=O)CC(C)(C)C2	nt	nt	-0.3	-53.0	4.2*	-14.9	-0.8
CN1CC(=O)N(CC(=O)Nc2ccc(Cl)c(C(F)(F)F)c2)C1=O	-0.4	-2.0	-0.2	0.2	5.9*	-0.8	0.6
O=[N+]([O-])c1cc(S(=O)(=O)Nc2ccccc2)ccc1NCc1ccccc1	0.8	1.4	0.2	1.4	0.1	1.0	nt
CCCCCOc1ccc(/C(C)=N/NC2=NCCN2)cc1	0.5	3.9	-0.5	nt	1.6*	0.4	8.6*
FC(F)Oc1ccccc1C=NNc1nc2ccccc2o1	nt	nt	nt	1.5	nt	nt	nt
SMILES	Glyco luc inh	Vif inh	MsrA inhibitor	UCH37 inh	aDG glyco up	bovine MsrA act	aDG conf
CCOC(=O)c1c(NC(=O)C2COc3ccccc3O2)sc2c1CCN(Cc1ccccc1)C2 (configuration not stated)	-3.1	-8.1	0.6	2.3	0.1	-5.6	nt
CN1CCc2c(sc(NC(=O)c3ccc(S(=O)(=O)N4CCCC4)cc3)c2C(N)=O)C1	0.6	i	0.6	8.8	13.7*	-1.1	1.8
CCC(C(=O)NCc1ccco1)N(C(=O)CNS(=O)(=O)c1ccc(F)cc1)c1ccccc1F (configuration not stated)	-0.5	-5.0	0.8	5.4	3.5*	0.1	-0.5
COc1cc2oc(-c3ccc(O)cc3)cc(=O)c2c(O)c1OC	-0.8	-7.3	3.7	5.6	-0.1	-4.6	nt
O=C(CS(=O)(=O)c1ccccc1)Nc1ccc(Cl)cn1	1.7	-2.0	-0.7	3.2	-0.1	-5.2	nt
CN=c1scc(C)n1N=Cc1ccc(O)cc1O	nt	nt	nt	7.4	nt	nt	nt
CC1S/C(=N/N=Cc2cccs2)NC1=O (configuration not stated)	nt	nt	nt	17.7	nt	nt	nt
C(=N\c1nc2ccccc2n1CCN1CCCCC1)/c1ccc2c(c1)OCO2	-1.5	-9.7	-0.3	nt	7.8*	-11.7	1.5
COc1ccc(-c2cc(C(=O)NCc3ccco3)c3ccccc3n2)cc1OC	1.5	-7.2	0.8	-290.2	0.1	-3.5	nt
CC(C)c1ccc(NC(=O)C2Cc3c(-c4ccc(Cl)cc4)ccnc3O2)cc1 (configuration not stated)	-11.4	-5.3	1.3	nt	5.0*	-9.0	6.5*
CC(=O)NC(=C(Cl)Cl)S(=O)(=O)c1ccccc1	?	nt	-0.2	2.4	0.1	-8.4	nt
CCOC(=O)C(C)=NNC(=O)c1cccc([N+](=O)[O-])c1	nt	nt	nt	0.4	nt	nt	nt
O=C(NCC1CCCO1)C1CCN(C2CCN(C(=O)CC3CCCC3)CC2)CC1 (configuration not stated)	1.2	nt	3.5	0.7	3.7*	-13.0	-0.4
CCC(C)Nc1nc(-c2c[nH]c3ccccc23)cs1 (configuration not stated)	-0.6	0.1	-0.7	nt	7.7*	-2.2	6.9*
Cn1nccc1C(=O)Nc1cc(Cl)ccc1Cl	-0.4	22.1	0.6	1.9	2.7*	-6.7	-0.7
COc1ccc(C(=O)Nc2ccc(Cl)c(S(=O)(=O)Nc3ccccc3OC)c2)cc1	-9.3	-18.6	-0.2	-0.9	3.7*	-2.8	0.8
CCOc1ccc(S(=O)(=O)N(C)CC(=O)NCc2ccco2)cc1	-0.4	5.0	-1.5	1.9	-0.1	-1.5	nt

High-throughput results: PubChem, several laboratories
